As usually defined, the EC50 is the concentration at which the effect is half-maximal. The term IC50 denotes the concentration at which inhibition is half-maximal.

Here are results for 4 molecules from ChEMBL document CHEMBL3425428, “Sesquiterpenoid tropolone glycosides from Liriosma ovata” (J Nat Prod, 2015).

Experiment [1] concerns Human immunodeficiency virus 1. As to the kind of experiment: Antiviral activity against HIV1 infected in human H9 cells assessed as protection against virus-induced cytopathic effect by tetrazolium reduction based colorimetric technique. The experiment is classed as functional, organism-based. An outline of the steps:
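HIV cytopathicity assay run by a previously reported protocol. Compounds tested at up to 50 μM, with dideoxycytidine as positive control.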
Background: Protection from cytopathic effect is a common read-out in antiviral testing.

Experiment [2] concerns the target Human immunodeficiency virus type 1 reverse transcriptase (Human immunodeficiency virus 1, UniProt Q72547). As to the kind of experiment: Inhibition of human immunodeficiency virus-1 reverse transcriptase associated RNase H activity using 18-nucleotide 3,-fluorescein-labeled RNA substrate by fluorescence resonance energy transfer assay. The procedure, abridged:
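Inhibition of HIV RT-associated RNase H activity was measured by a previously described method, with β-thujaplicinol as positive control and IC50 as the readout.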

The subject of another experiment is CEM-SS. As to the kind of experiment: Cytotoxicity against human CEM-SS cells assessed as cell growth inhibition. The experiment is classed as cell-based. The procedure, abridged:
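CEM-SS cells were exposed to compounds at concentrations up to 50 μM, and cytotoxicity was scored as cell growth inhibition.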

In the case of `C=C(C)[C@@H]1CCc2cc(O[C@@H]3O[C@H](COC(=O)CC(C)(O)CC(=O)O)[C@@H](O)[C@H](O)[C@H]3O)c(=O)cc(C)c2C1` (stereo partly specified), the EC50 result in experiment [1] (h9) is “Not Active”. Further, the values for the IC50 (in experiment [2]; in the experiment on CEM-SS) were 34 µM and over 50 µM, respectively.
For `Cc1cc(=O)c(O[C@@H]2O[C@H](COC(=O)CC(C)(O)CC(=O)O)[C@@H](O)[C@H](O)[C@H]2O)cc2c1C[C@H](C(C)(C)O)CC2` (stereo partly specified), the EC50 result in experiment [1] (h9) is listed as “Not Active”. In addition, the IC50 (in experiment [2]; in the experiment on CEM-SS) was over 50 µM throughout.
Turning to `CC(C)c1ccc(O)c(=O)c(O)c1` [BETA-THUJAPLICINOL], the EC50 result in experiment [1] (h9) is on record as “Not Active”. The IC50 in experiment [2] worked out at 0.26 µM; in the experiment on CEM-SS, 2.3 µM.
For the molecule `Nc1ccn([C@H]2CC[C@@H](CO)O2)c(=O)n1` [ZALCITABINE], the EC50 in experiment [1] (Human immunodeficiency virus 1, H9, read-out: EC50) was determined as 0.079 µM. In addition, in the experiment on CEM-SS, the IC50 was 61 µM.
